# Assay results as given in ChEMBL document CHEMBL2321841, “Structure-based drug design and potent anti-cancer activity of tricyclic 5:7:5-fused diimidazo[4,5-d:4',5'-f][1,3]diazepines” (Bioorg Med Chem, 2013).
# Legend:
# [1] = Cytotoxicity against human H460 cells after 72 hrs by WST1 assay; type: functional, cell-based; conditions: NCI-H460, 72 h
# Outline: (§1)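 Cells were seeded the day before dosing at 0.5–1.7 × 10^3 cells/well in RPMI + 10% FBS. Compounds were dissolved in DMSO (stocks 100–200 mM) and tested at nine concentrations from 100 μM to 5 nM, in 4 replicates per dilution, with experiments repeated 1x or 2x. Exposure was 72 h at 37°C, 5% CO2, against a DMSO vehicle control. WST-1 was then added for 4 h and absorbance read at 450–690 nm.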
# [2] = test system: OVCAR-3; test: Cytotoxicity against human OVCAR3 cells after 72 hrs by WST1 assay; type: functional, cell-based; conditions: OVCAR-3, 72 h; outline: as §1
# [3] = test system: PC-3; test: Cytotoxicity against human PC3 cells after 72 hrs by WST1 assay; type: functional, cell-based; conditions: PC-3, 72 h; outline: as §1
# [4] = test system: MCF7; test: Cytotoxicity against human MCF7 cells after 72 hrs by WST1 assay; type: functional, cell-based; conditions: MCF7, 72 h; outline: as §1
# [5] = test system: A549; test: Cytotoxicity against human A549 cells after 72 hrs by WST1 assay; type: functional, cell-based; conditions: A549, 72 h; outline: as §1
# [6] = test system: MDA-MB-231; test: Cytotoxicity against human MDA-MB-231 cells after 72 hrs by WST1 assay; type: functional, cell-based; conditions: MDA-MB-231, 72 h; outline: as §1
# [7] = test system: PC-3; test: Growth inhibition of human PC3 cells at 100 uM after 72 hrs by WST1 assay; type: functional; conditions: PC-3, 72 h, read-out: GI
# Outline: (§2)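 The highest concentration, 100 μM, comes from a nine-point series (100 μM to 5 nM) of DMSO-dissolved compound. Cells were seeded the day before at 0.5–1.7 × 10^3 cells/well in RPMI + 10% FBS, with 4 replicates per dilution. Exposure was 72 h at 37°C, 5% CO2, against a DMSO vehicle control. WST-1 was added for 4 h and absorbance read at 450–690 nm. Growth inhibition by ≤75% was scored as not effective.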
# [8] = test system: MDA-MB-231; test: Growth inhibition of human MDA-MB-231 cells at 100 uM after 72 hrs by WST1 assay; type: functional; conditions: MDA-MB-231, 72 h, read-out: GI; outline: as §2
# [9] = test system: OVCAR-3; test: Growth inhibition of human OVCAR3 cells at 100 uM after 72 hrs by WST1 assay; type: functional; conditions: OVCAR-3, 72 h, read-out: GI; outline: as §2
# [10] = test system: MCF7; test: Growth inhibition of human MCF7 cells at 100 uM after 72 hrs by WST1 assay; type: functional; conditions: MCF7, 72 h, read-out: GI; outline: as §2
# [11] = Growth inhibition of human H460 cells at 100 uM after 72 hrs by WST1 assay; type: functional; conditions: NCI-H460, 72 h, read-out: GI; outline: as §2
# [12] = test system: A549; test: Growth inhibition of human A549 cells at 100 uM after 72 hrs by WST1 assay; type: functional; conditions: A549, 72 h, read-out: GI; outline: as §2
SMILES,IC50 [1] [µM],IC50 [2] [µM],IC50 [3] [µM],IC50 [4] [µM],IC50 [5] [µM],IC50 [6] [µM],inhibition of growth at 100 µM [7] [%],inhibition of growth at 100 µM [8] [%],inhibition of growth at 100 µM [9] [%],inhibition of growth at 100 µM [10] [%],inhibition of growth at 100 µM [11] [%],inhibition of growth at 100 µM [12] [%]
COc1ccc(Cn2cnc3c4nc(=O)n(Cc5cccc(OC)c5)c-4ncnc32)cc1,1.55,2.5,5.15,–,–,–,–,–,–,–,–,–
COc1ccc(Cn2c3ncnc4c(ncn4Cc4ccc(OC)cc4)c-3nc2=O)cc1,2.87,–,4.9,7.59,2.56,–,–,–,–,–,–,–
COc1ccc(Cn2cnc3c4nc(=O)n(Cc5ccc(F)cc5)c-4ncnc32)cc1,–,–,–,4.05,1.65,–,–,–,–,–,–,–
COc1ccc(Cn2cnc3c4nc(=O)n(Cc5cccc(C(F)(F)F)c5)c-4ncnc32)cc1,3.1,3.68,8.3,4.31,3.19,4.61,–,–,–,–,–,–
COc1ccc(Cn2cnc3c4nc(=O)n(Cc5ccc(O)cc5)c-4ncnc32)cc1,4.68,4.36,5.12,6.58,4.21,3.15,–,–,–,–,–,–
COCCOc1ccc(Cn2c3ncnc4c(ncn4Cc4ccc(OC)cc4)c-3nc2=O)cc1,5.14,5.45,6.7,14.8,4.89,5.61,–,–,–,–,–,–
COc1ccc(Cn2cnc3c4nc(=O)n(Cc5ccc(OCCO)cc5)c-4ncnc32)cc1,10.9,13.2,19.7,27.2,12.3,10.6,–,–,–,–,–,–
COc1ccc(Cn2cnc3c4nc(=O)n(Cc5cccnc5)c-4ncnc32)cc1,8.3,9.89,26.9,19.8,8.05,8.68,–,–,–,–,–,–
COc1ccc(Cn2cnc3c4nc(=O)n(Cc5ccc(N(C)C)cc5)c-4ncnc32)cc1,8.44,9.43,202,15.1,8.81,8.82,–,–,–,–,–,–
COc1ccc(Cn2cnc3c4nc(=O)n(CCN5CCCCC5)c-4ncnc32)cc1,–,–,–,–,–,–,≤ 75,≤ 75,≤ 75,≤ 75,≤ 75,≤ 75
COc1ccc(Cn2cnc3c4nc(=O)n(CCN5CCOCC5)c-4ncnc32)cc1,–,–,–,–,–,–,≤ 75,≤ 75,≤ 75,≤ 75,≤ 75,≤ 75
COc1ccc(Cn2c3ncnc4c(ncn4Cc4ccc(F)cc4)c-3nc2=O)cc1,5.06,–,7.67,5.87,4.4,5.33,–,–,≤ 75,–,–,–
COc1ccc(Cn2cnc3c4nc(=O)n(-c5ccccc5)c-4ncnc32)cc1,–,–,–,–,–,–,≤ 75,≤ 75,≤ 75,≤ 75,≤ 75,≤ 75
COc1ccc(Cn2cnc3c4nc(=O)n(-c5ccc(OC)cc5)c-4ncnc32)cc1,–,–,–,–,–,–,≤ 75,≤ 75,≤ 75,≤ 75,≤ 75,≤ 75
COc1ccc(CCn2c3ncnc4c(ncn4Cc4ccc(OC)cc4)c-3nc2=O)cc1,–,–,–,–,–,–,≤ 75,≤ 75,≤ 75,≤ 75,≤ 75,≤ 75
CCn1c2ncnc3c(ncn3Cc3ccc(OC)cc3)c-2nc1=O,–,–,–,–,–,–,≤ 75,≤ 75,≤ 75,≤ 75,≤ 75,≤ 75
CCOC(=O)Cn1c2ncnc3c(ncn3Cc3ccc(OC)cc3)c-2nc1=O,34.5,–,–,–,33.5,37,≤ 75,–,≤ 75,≤ 75,–,–

SMILES,IC50 [1] [µM],IC50 [2] [µM],IC50 [3] [µM],IC50 [4] [µM],IC50 [5] [µM],IC50 [6] [µM],inhibition of growth at 100 µM [7] [%],inhibition of growth at 100 µM [8] [%],inhibition of growth at 100 µM [9] [%],inhibition of growth at 100 µM [10] [%],inhibition of growth at 100 µM [11] [%],inhibition of growth at 100 µM [12] [%]
COc1ccc(Cn2cnc3c4nc(=O)n(CCCl)c-4ncnc32)cc1,7.9,–,9.33,–,8.63,–,–,≤ 75,≤ 75,≤ 75,–,–
COc1ccc(Cn2cnc3c4nc(=O)n(Cc5ccc(Cl)cc5)c-4ncnc32)cc1,0.85,0.88,0.92,2.38,0.78,0.97,–,–,–,–,–,–
COc1ccc(Cn2cnc3c4nc(=O)n(Cc5ccc(Br)cc5)c-4ncnc32)cc1,0.57,1.62,0.98,1.02,0.63,1.16,–,–,–,–,–,–
COc1ccc(Cn2cnc3c4nc(=O)n(Cc5ccccc5OC)c-4ncnc32)cc1,–,–,–,–,–,–,≤ 75,≤ 75,≤ 75,≤ 75,≤ 75,≤ 75
COc1ccc(Cn2cnc3c4nc(=O)n(Cc5cccc(F)c5)c-4ncnc32)cc1,1.24,3.18,1.83,1.64,1.2,2.7,–,–,–,–,–,–
COc1ccc(Cn2cnc3c4nc(=O)n(Cc5ccc(F)c(F)c5)c-4ncnc32)cc1,0.74,2.27,1.59,1.75,0.99,1.7,–,–,–,–,–,–
COc1ccc(Cn2cnc3c4nc(=O)n(Cc5cccc(Cl)c5)c-4ncnc32)cc1,1,1.07,0.97,2.49,0.89,1.15,–,–,–,–,–,–
COc1ccc(Cn2cnc3c4nc(=O)n(Cc5cccc(Br)c5)c-4ncnc32)cc1,1.17,1.54,2.57,1.85,1.37,1.53,–,–,–,–,–,–
COc1ccc(Cn2c3nc(C)nc4c(ncn4Cc4ccc(OC)cc4)c-3nc2=O)cc1,–,–,–,–,–,–,≤ 75,≤ 75,≤ 75,≤ 75,≤ 75,≤ 75
CCc1nc2n(Cc3ccc(OC)cc3)c(=O)nc-2c2ncn(Cc3ccc(OC)cc3)c2n1,–,–,–,–,–,–,≤ 75,≤ 75,≤ 75,≤ 75,≤ 75,≤ 75
COc1ccc(Cn2c3nc(-c4ccccc4)nc4c(ncn4Cc4ccc(OC)cc4)c-3nc2=O)cc1,–,–,–,–,–,–,≤ 75,≤ 75,≤ 75,≤ 75,≤ 75,≤ 75
COc1ccc(Cn2c3nc(-c4ccc(C)cc4)nc4c(ncn4Cc4ccc(OC)cc4)c-3nc2=O)cc1,–,–,–,–,–,–,≤ 75,≤ 75,≤ 75,≤ 75,≤ 75,≤ 75
COc1ccc(Cn2c3nc(CCC(=O)O)nc4c(ncn4Cc4ccc(OC)cc4)c-3nc2=O)cc1,–,–,–,–,–,–,≤ 75,≤ 75,≤ 75,≤ 75,≤ 75,≤ 75
COc1ccc(Cn2c3nc(CCCC(=O)O)nc4c(ncn4Cc4ccc(OC)cc4)c-3nc2=O)cc1,–,–,–,–,–,–,≤ 75,≤ 75,≤ 75,≤ 75,≤ 75,≤ 75
COc1ccc(Cn2c3ncnc4c(ncn4Cc4ccccc4)c-3nc2=O)cc1,–,–,–,–,–,–,≤ 75,≤ 75,≤ 75,≤ 75,≤ 75,≤ 75
CCn1cnc2c3nc(=O)n(Cc4ccc(OC)cc4)c-3ncnc21,–,–,–,–,–,–,≤ 75,≤ 75,≤ 75,≤ 75,≤ 75,≤ 75
